“Also recorded” adds a separate entry of the source.
Experiments:
cruzain and rhodesain = test: Primary screen of the MMV400 at 5 µM against cruzain and rhodesain; type: biochemical, Trypanosoma cruzi; Trypanosoma brucei; details: primary screen at 5 µM
How it was run: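 Fluorimetric screen of the library at 5 µM against recombinant cruzain and rhodesain (1 nM each). Substrate was 2.5 µM Z-FR-AMC in 0.1 M sodium acetate pH 5.5 with 0.01% Triton X-100 and 1 mM β-mercaptoethanol. Runs had no pre-incubation or 10 min enzyme–compound pre-incubation, two duplicates each. AMC release was read at 340/440 nm for 5 min at 12 s intervals; DMSO and E-64 served as controls.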

cruzain [1] = biological target: T1, cruzain (Trypanosoma cruzi, UniProt P25779); test: Aggregation assays against cruzain; type: biochemical; details: for Sensitivity of inhibition to pre-incubation with BSA: BSA 2 mg/mL in Triton X-100 0.001%; for Sensitivity of inhibition to detergent (Triton X-100): absence, 0.01% and 0.1% Triton X-100, 10 min pre-incubation with cruzain
T1 sequence (P25779 123-467): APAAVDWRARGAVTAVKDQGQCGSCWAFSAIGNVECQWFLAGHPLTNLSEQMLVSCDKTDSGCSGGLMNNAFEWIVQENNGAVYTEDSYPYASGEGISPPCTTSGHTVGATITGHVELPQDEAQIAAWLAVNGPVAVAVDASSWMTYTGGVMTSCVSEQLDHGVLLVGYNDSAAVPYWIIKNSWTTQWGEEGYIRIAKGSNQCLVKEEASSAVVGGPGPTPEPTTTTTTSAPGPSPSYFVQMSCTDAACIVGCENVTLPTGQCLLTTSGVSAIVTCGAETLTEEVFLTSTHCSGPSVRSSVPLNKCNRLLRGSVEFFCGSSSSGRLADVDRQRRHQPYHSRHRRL
How it was run: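 Recombinant cruzain (1 nM) was pre-incubated with the test compound for 10 min at room temperature, with no Triton X-100, 0.01% or 0.1% Triton X-100. Percent inhibition was compared across detergent levels. In a BSA variant, compound sat 5 min with BSA (2 mg/mL in 0.001% Triton), then 5 min with cruzain, before substrate was added, run alongside a BSA-free control. Fluorogenic Z-FR-AMC read-out was at 340/440 nm.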

cruzain [2] = biological target: T1, cruzain; test: Cruzain enzymatic assay; type: biochemical; details: for Mechanism of inhibition against cruzain: Lineweaver-Burk plots
rat cathepsin B = rat cathepsin B (Rattus norvegicus, UniProt P00787); test: Cathepsin B inhibition assay; type: biochemical; details: read-out: Inhibition of cathepsin B (greatest observed)
rat cathepsin B, sequence (P00787 80-339): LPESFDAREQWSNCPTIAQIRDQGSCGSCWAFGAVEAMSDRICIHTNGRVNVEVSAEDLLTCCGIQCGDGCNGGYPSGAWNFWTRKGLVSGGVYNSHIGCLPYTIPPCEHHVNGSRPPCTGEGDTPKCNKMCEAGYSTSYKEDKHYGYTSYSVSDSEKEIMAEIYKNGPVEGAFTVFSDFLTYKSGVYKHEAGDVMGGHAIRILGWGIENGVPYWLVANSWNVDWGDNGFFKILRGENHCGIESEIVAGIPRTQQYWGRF
How it was run: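 Buffer: 100 mM sodium phosphate, 100 mM NaCl, 1 mM EDTA, 1 mM DTT, 0.01% CHAPS, 25°C. Test compound at 100 µM or 50 µM, with or without 5 min enzyme pre-incubation. Fluorescence at 380/440 nm for 15 min. Percent inhibition versus 2% DMSO; E64 1 µM positive control. Two independent experiments, each in triplicate.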

T.cruzi (Y strain) = test: Trypomastigote release from T. cruzi-infected peritoneal macrophages; type: cell-based, Trypanosoma cruzi; details: 50 µM
[3] = tested on: Peritoneal macrophages of C57BL/6 mice; test: LDH cytotoxicity assay in peritoneal macrophages; type: cell-based, mouse; details: 3.125 µM, 24 h
[4] = tested on: Nitric oxide levels in macrophage culture; test: Nitric oxide detection; type: cell-based, mouse; details: culture supernatant after 11 days; 12 at 3.125 µM, IFN-γ 100 ng/mL
How it was run: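 Peritoneal macrophages from thioglycolate-elicited female C57BL/6 mice (8–10 wk) were plated at 2 × 10^5/well, adhered 3 h, then rested overnight. They were infected 2 h with Y-strain T. cruzi trypomastigotes (5:1 parasite:cell), washed, then given test compound or IFN-γ at 37°C, 5% CO2. Day-11 supernatant plus Griess reagent, 10 min, A540 for nitrite. Three independent experiments in triplicate; mean ± SEM.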

rhodesain = rhodesain (Trypanosoma brucei rhodesiense, UniProt Q95PM0); test: Rhodesain enzymatic assay; type: biochemical

COCCNCC(O)Cn1c2ccc(Cl)cc2c2cc(Cl)ccc21 (stereo not shown) [Compound 8]
Over 50% cruzain and rhodesain inhibition? (cruzain and rhodesain): no
Sensitivity of inhibition to pre-incubation with BSA (cruzain [1]): sensitive to pre-incubation with bovine serum albumin
Sensitivity of inhibition to detergent (Triton X-100) (cruzain [1]): highly sensitive to Triton

c1ccc(CNc2nc(Nc3ccccc3)nc3ccccc23)cc1 [Compound 7]
Over 50% cruzain and rhodesain inhibition? (cruzain and rhodesain): yes
Mechanism of inhibition against cruzain (cruzain [2]): competitive inhibition
Detergent sensitivity of inhibition at 50 µM (cruzain [1]; 50 µM compound): some detergent-sensitivity
Sensitivity of inhibition to pre-incubation with BSA (cruzain [1]): not sensitive to detergent nor BSA incubation
inhibition at 100 µM (rat cathepsin B): 29%
Trypanocidal activity in initial screen (T.cruzi (Y strain)): trypanocidal activity

CCOC(=O)c1c(C)n(-c2ccccc2)c2ccc(OC(=O)c3cc(OC)c(OC)c(OC)c3)cc12 [Compound 9]
Over 50% cruzain and rhodesain inhibition? (cruzain and rhodesain): yes

FC(F)(F)c1cccc(CNC2CCN(CCc3ccccc3)CC2)c1 [Compound 14]
Over 50% cruzain and rhodesain inhibition? (cruzain and rhodesain): yes

CC(=O)c1ccc(NC(=O)CSc2nc(-c3ccccc3Cl)ns2)cc1 [Compound 10]
Over 50% cruzain and rhodesain inhibition? (cruzain and rhodesain): yes

CCOc1cccc(C(=O)Nc2ccc(-c3nc4ccccc4[nH]3)cc2)c1 [Compound 6]
Over 50% cruzain and rhodesain inhibition? (cruzain and rhodesain): yes
Hill slope of dose-response curve (cruzain [2]; cruzain dose-response curve): 3.9
Fluorescence in the assays (signal interference) (cruzain [1]): displayed fluorescence in the assays
Sensitivity of inhibition to pre-incubation with BSA (cruzain [1]): sensitive to pre-incubation with bovine serum albumin
Sensitivity of inhibition to detergent (Triton X-100) (cruzain [1]): highly sensitive to Triton

COCCNC(=O)c1ccc(OC2CCN(Cc3ccc(F)c(F)c3)CC2)c(Cl)c1 [Compound 15]
Over 50% cruzain and rhodesain inhibition? (cruzain and rhodesain): yes
Trypanocidal activity in initial screen (T.cruzi (Y strain)): trypanocidal activity

CCOc1ccc(/C=C/c2nc(=O)c3ccccc3o2)cc1 [Compound 1]
Over 50% cruzain and rhodesain inhibition? (cruzain and rhodesain): yes

Cc1nc2ccccc2c(O)c1CC=C(Cl)Cl [Compound 4]
Over 50% cruzain and rhodesain inhibition? (cruzain and rhodesain): yes

c1ccc(-c2ccc(-c3nc4ccccc4[nH]3)cc2)cc1 [Compound 5]
Over 50% cruzain and rhodesain inhibition? (cruzain and rhodesain): yes
Fluorescence in the assays (signal interference) (cruzain [1]): displayed fluorescence in the assays
Sensitivity of inhibition to pre-incubation with BSA (cruzain [1]): sensitive to pre-incubation with bovine serum albumin
Sensitivity of inhibition to detergent (Triton X-100) (cruzain [1]): highly sensitive to Triton

COc1ccc2sc(N(Cc3cccnc3)C(=O)c3ccc(C#N)cc3)nc2c1 [Compound 13]
Over 50% cruzain and rhodesain inhibition? (cruzain and rhodesain): yes

Cl.Cl.Clc1cc(Br)ccc1-c1ccc(CNCC2CCNCC2)o1 [Compound 12, 1-[5-(4-Bromo-2-chlorophenyl)-2-furyl]-N-(4-piperidinylmethyl)methanamine dihydrochloride]
Over 50% cruzain and rhodesain inhibition? (cruzain and rhodesain): no
Mechanism of inhibition against cruzain (cruzain [2]): competitive inhibition
Sensitivity of inhibition to pre-incubation with BSA (cruzain [1]): not sensitive to detergent nor BSA incubation
Trypanocidal activity in initial screen (T.cruzi (Y strain)): trypanocidal activity
Cytotoxicity against macrophages (LDH levels) [3]: low toxicity against murine macrophages; also recorded: did not exhibit cytotoxic activity
Nitric oxide production [4]: independent of NO release

Cc1ccc(C(=O)c2oc3ccc4c(C)cc(=O)oc4c3c2C)cc1 [Compound 11]
Over 50% cruzain and rhodesain inhibition? (cruzain and rhodesain): yes

Cn1c(=O)n(C)c2cc(CNCCNc3ccnc4cc(Cl)ccc34)ccc21 [Compound 2]
Over 50% cruzain and rhodesain inhibition? (cruzain and rhodesain): yes
Ki (rhodesain): 1400 nM
Mechanism of inhibition versus rhodesain (rhodesain; Lineweaver-Burk plots): mixed mechanism; also recorded: mixed-type inhibitor
Sensitivity of inhibition to pre-incubation with BSA (cruzain [1]): not sensitive to detergent nor BSA incubation
Trypanocidal activity in initial screen (T.cruzi (Y strain)): trypanocidal activity

Cc1cc(Nc2ccc(C)c(Cl)c2)n2nc(C(F)(F)F)nc2n1 [Compound 3]
Over 50% cruzain and rhodesain inhibition? (cruzain and rhodesain): no

B1: IFN-γ: Interferon gamma (100 ng/mL, Sigma) used to stimulate macrophages as comparison treatment (protein, UniProt P01579 24-161, looked up)
Interferon gamma: QDPYVKEAENLKKYFNAGHSDVADNGTLFLGILKNWKEESDRKIMQSQIVSFYFKLFKNFKDDQSIQKSVETIKEDMNVKFFNSNKKKRDDFEKLTNYSVTDLNVQRKAIHELIQVMAELSPAAKTGKRKRSQMLFRG
Nitric oxide production [4]: increased

Source: PMC6718330 (European journal of medicinal chemistry, 2019)
